Reference: ChEMBL document CHEMBL4689842, “EUbOPEN Chemogenomics Library wave 1” (2021)
Where “and” joins values, the source holds several entries; their conditions need not be identical. Equal values may be shown once.

Tested on: Fibroblast
Assay: Multiplex assay against human fibroblast
Assay type: toxicity, cell-based
How it was run: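 Cells were classed with CellPathfinder machine-learning gating, first as Hoechst high-intensity objects or normal cells, then (normal cells) as healthy, pyknosed or fragmented nuclei, and finally (pyknosed cells) as mitotic or apoptotic. Staining of live cells at seeding used Hoechst33342, BioTracker Green Microtubule Cytoskeleton Dye, MitoTracker Red and Annexin V Alexa Fluor 680, with imaging on a CQ1 microscope at 37°C and 5% CO2 after compound addition. Tubulin, mitochondrial-mass and membrane-permeability phenotypes are per cents of healthy-nucleus cells.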

[1] = 12 h, 1 µM, compound concentration 1 uM, replicate 1
[2] = 12 h, 1 µM, compound concentration 1 uM, replicate 2
[3] = 12 h, 10 µM, compound concentration 10 uM, replicate 1
[4] = 12 h, 10 µM, compound concentration 10 uM, replicate 2
[5] = 24 h, 1 µM, compound concentration 1 uM, replicate 1
[6] = 24 h, 1 µM, compound concentration 1 uM, replicate 2
[7] = 24 h, 10 µM, compound concentration 10 uM, replicate 1
[8] = 24 h, 10 µM, compound concentration 10 uM, replicate 2
[9] = 48 h, 1 µM, compound concentration 1 uM, replicate 1
[10] = 48 h, 1 µM, compound concentration 1 uM, replicate 2
[11] = 48 h, 10 µM, compound concentration 10 uM, replicate 1
[12] = 48 h, 10 µM, compound concentration 10 uM, replicate 2

CS(=O)(=O)N1CCCC(NC(=O)[C@H](CCC2CCCCC2)NC(=O)c2ccc(CNc3ncnc4c3nnn4-c3ccccc3)cc2)C1 (stereo not given in full) [SR-301]
Population Apoptotic (%) [1]: 58% and 60% and 56%
Population Fragmented Nuclei (%) [1]: 22% and 18% and 20%
Population Healthy Nuclei (%) [1]: 31% and 27% and 35%
Population Hoechst High Intensity Objects (%) [1]: 21% and 15% and 12%
Population Membrane Permeable-Phenotype (%) [1]: 16% and 32% and 28%
Population Mitochondria Different-Phenotype (%) [1]: 13% and 12% and 26%
Population Mitotic Cells (%) [1]: 41% and 39% and 43%
Population Normal (%) [1]: 78% and 84% and 87%
Population Pyknosed Nuclei (%) [1]: 46% and 53% and 44%
Population Tubulin-Different-Phenotype (%) [1]: 47% and 61% and 57%
Total Cell Count [1]: 146 and 134
Population Apoptotic (%) [2]: 25% and 63% and 33%
Population Fragmented Nuclei (%) [2]: 14% and 11% and 7%
Population Healthy Nuclei (%) [2]: 81% and 70% and 89%
Population Mitochondria Different-Phenotype (%) [2]: 20% and 14% and 10%
Population Mitotic Cells (%) [2]: 75% and 36% and 66%
Population Normal (%) [2]: 80% and 86% and 94%
Population Tubulin-Different-Phenotype (%) [2]: 21% and 19% and 12%
Total Cell Count [2]: 135 and 58 and 69
Population Apoptotic (%) [3]: 94% and 85% and 73%
Population Fragmented Nuclei (%) [3]: 34% and 37% and 21%
Population Healthy Nuclei (%) [3]: 20% and 17% and 28%
Population Hoechst High Intensity Objects (%) [3]: 19% and 17% and 12%
Population Membrane Permeable-Phenotype (%) [3]: 36% and 16% and 19%
Population Mitochondria Different-Phenotype (%) [3]: 20% and 25% and 36%
Population Normal (%) [3]: 80% and 82% and 87%
Population Pyknosed Nuclei (%) [3]: 45% and 44% and 50%
Population Tubulin-Different-Phenotype (%) [3]: 32% and 48% and 51%
Total Cell Count [3]: 153 and 216 and 163
Population Apoptotic (%) [4]: 80% and 75% and 41%
Population Fragmented Nuclei (%) [4]: 39% and 27%
Population Healthy Nuclei (%) [4]: 25% and 58%
Population Membrane Permeable-Phenotype (%) [4]: 61% and 54% and 30%
Population Mitochondria Different-Phenotype (%) [4]: 66% and 54% and 34%
Population Mitotic Cells (%) [4]: 20% and 25% and 58%
Population Normal (%) [4]: 89% and 95% and 97%
Population Pyknosed Nuclei (%) [4]: 39% and 47% and 20%
Population Tubulin-Different-Phenotype (%) [4]: 55% and 54% and 34%
Total Cell Count [4]: 89 and 86 and 105
Population Apoptotic (%) [5]: 58% and 59% and 61%
Population Fragmented Nuclei (%) [5]: 20% and 24% and 25%
Population Healthy Nuclei (%) [5]: 39% and 33% and 42%
Population Hoechst High Intensity Objects (%) [5]: 18% and 10%
Population Membrane Permeable-Phenotype (%) [5]: 35% and 23% and 20%
Population Mitochondria Different-Phenotype (%) [5]: 17% and 9% and 18%
Population Mitotic Cells (%) [5]: 41% and 40% and 38%
Population Normal (%) [5]: 81% and 89%
Population Pyknosed Nuclei (%) [5]: 41% and 42% and 31%
Population Tubulin-Different-Phenotype (%) [5]: 53% and 66% and 52%
Total Cell Count [5]: 123 and 142 and 153
Population Fragmented Nuclei (%) [6]: 12% and 7%
Population Healthy Nuclei (%) [6]: 78% and 80% and 86%
Population Membrane Permeable-Phenotype (%) [6]: 7% and 6% and 3%
Population Mitochondria Different-Phenotype (%) [6]: 20% and 10% and 8%
Population Mitotic Cells (%) [6]: 87% and 60% and 55%
Population Normal (%) [6]: 80% and 95% and 96%
Population Pyknosed Nuclei (%) [6]: 9% and 12% and 6%
Population Tubulin-Different-Phenotype (%) [6]: 13% and 26% and 14%
Total Cell Count [6]: 148 and 64 and 84
Population Apoptotic (%) [7]: 84% and 87%
Population Fragmented Nuclei (%) [7]: 31% and 40% and 42%
Population Healthy Nuclei (%) [7]: 24% and 22%
Population Hoechst High Intensity Objects (%) [7]: 20% and 15% and 21%
Population Membrane Permeable-Phenotype (%) [7]: 23% and 21% and 17%
Population Mitochondria Different-Phenotype (%) [7]: 43% and 48% and 34%
Population Mitotic Cells (%) [7]: 15% and 12%
Population Normal (%) [7]: 79% and 84% and 78%
Population Pyknosed Nuclei (%) [7]: 43% and 36% and 35%
Population Tubulin-Different-Phenotype (%) [7]: 63% and 53% and 68%
Total Cell Count [7]: 154 and 214 and 166
Population Apoptotic (%) [8]: 91% and 94% and 89%
Population Fragmented Nuclei (%) [8]: 25% and 32% and 19%
Population Hoechst High Intensity Objects (%) [8]: 9%
Population Mitotic Cells (%) [8]: 8% and 5% and 10%
Population Normal (%) [8]: 90%
Population Pyknosed Nuclei (%) [8]: 49% and 50% and 21%
Total Cell Count [8]: 98 and 89 and 110
Population Apoptotic (%) [9]: 75% and 70%
Population Fragmented Nuclei (%) [9]: 38% and 39% and 30%
Population Healthy Nuclei (%) [9]: 46% and 41%
Population Hoechst High Intensity Objects (%) [9]: 25% and 18%
Population Membrane Permeable-Phenotype (%) [9]: 32% and 27% and 25%
Population Mitochondria Different-Phenotype (%) [9]: 8% and 9% and 10%
Population Mitotic Cells (%) [9]: 25% and 30%
Population Normal (%) [9]: 74% and 81%
Population Pyknosed Nuclei (%) [9]: 16% and 19% and 23%
Population Tubulin-Different-Phenotype (%) [9]: 43% and 48% and 50%
Total Cell Count [9]: 135 and 127 and 148
Population Apoptotic (%) [10]: 100% and 60%
Population Fragmented Nuclei (%) [10]: 19% and 21% and 22%
Population Healthy Nuclei (%) [10]: 80% and 73% and 75%
Population Hoechst High Intensity Objects (%) [10]: 8% and 7% and 5%
Population Membrane Permeable-Phenotype (%) [10]: 20% and 15% and 13%
Population Mitochondria Different-Phenotype (%) [10]: 3% and 1%
Population Normal (%) [10]: 91% and 92% and 94%
Population Pyknosed Nuclei (%) [10]: 0% and 4% and 1%
Population Tubulin-Different-Phenotype (%) [10]: 39% and 17% and 40%
Total Cell Count [10]: 131 and 116 and 118
Population Apoptotic (%) [11]: 85% and 83% and 92%
Population Fragmented Nuclei (%) [11]: 41% and 44% and 50%
Population Healthy Nuclei (%) [11]: 22% and 29% and 25%
Population Hoechst High Intensity Objects (%) [11]: 20% and 26%
Population Membrane Permeable-Phenotype (%) [11]: 32% and 23%
Population Mitochondria Different-Phenotype (%) [11]: 40% and 48% and 30%
Population Mitotic Cells (%) [11]: 15% and 16% and 7%
Population Normal (%) [11]: 79% and 73%
Population Pyknosed Nuclei (%) [11]: 35% and 25%
Population Tubulin-Different-Phenotype (%) [11]: 48% and 44% and 53%
Total Cell Count [11]: 141 and 195
Population Apoptotic (%) [12]: 84% and 100% and 94%
Population Fragmented Nuclei (%) [12]: 51% and 53%
Population Healthy Nuclei (%) [12]: 35% and 24% and 30%
Population Hoechst High Intensity Objects (%) [12]: 16% and 29%
Population Membrane Permeable-Phenotype (%) [12]: 34% and 14% and 27%
Population Mitochondria Different-Phenotype (%) [12]: 78% and 85% and 72%
Population Mitotic Cells (%) [12]: 0% and 5%
Population Normal (%) [12]: 83% and 70%
Population Pyknosed Nuclei (%) [12]: 20% and 24% and 15%
Population Tubulin-Different-Phenotype (%) [12]: 34% and 32% and 54%
Total Cell Count [12]: 89 and 137 and 153
